Paper PMC3123137 (Journal of immunology (Baltimore, Md. : 1950), 2011)
Entries after “also recorded” stand apart in the source; their conditions may differ. Bridge positions count the residues as written; N and C are the ends. Ends that are not written are not given here.

Key:
sheep erythrocytes = experiment: Hemolytic assay; assay type: cell-based
In short: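 Sheep erythrocytes washed in VBS–5 mM Mg2+/EGTA; cell amount set by water-lysis titration to give OD405 ~1. Serially diluted test compound or anti-factor H SCR19–20 mAb mixed with cells and human lepirudin plasma (1:10 in VBS–Mg2+/EGTA), 37°C, 1 h, shaking. Lysis read as supernatant OD405 after centrifugation. Run ≥3 times with different donors' plasma; means ± SD of a representative run.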

factor H [1] = target: T1, factor H (Homo sapiens, UniProt P08603); experiment: ELISA, binding of purified factor H to immobilized peptide; conditions: summary statement
T1 sequence (P08603 19-1231): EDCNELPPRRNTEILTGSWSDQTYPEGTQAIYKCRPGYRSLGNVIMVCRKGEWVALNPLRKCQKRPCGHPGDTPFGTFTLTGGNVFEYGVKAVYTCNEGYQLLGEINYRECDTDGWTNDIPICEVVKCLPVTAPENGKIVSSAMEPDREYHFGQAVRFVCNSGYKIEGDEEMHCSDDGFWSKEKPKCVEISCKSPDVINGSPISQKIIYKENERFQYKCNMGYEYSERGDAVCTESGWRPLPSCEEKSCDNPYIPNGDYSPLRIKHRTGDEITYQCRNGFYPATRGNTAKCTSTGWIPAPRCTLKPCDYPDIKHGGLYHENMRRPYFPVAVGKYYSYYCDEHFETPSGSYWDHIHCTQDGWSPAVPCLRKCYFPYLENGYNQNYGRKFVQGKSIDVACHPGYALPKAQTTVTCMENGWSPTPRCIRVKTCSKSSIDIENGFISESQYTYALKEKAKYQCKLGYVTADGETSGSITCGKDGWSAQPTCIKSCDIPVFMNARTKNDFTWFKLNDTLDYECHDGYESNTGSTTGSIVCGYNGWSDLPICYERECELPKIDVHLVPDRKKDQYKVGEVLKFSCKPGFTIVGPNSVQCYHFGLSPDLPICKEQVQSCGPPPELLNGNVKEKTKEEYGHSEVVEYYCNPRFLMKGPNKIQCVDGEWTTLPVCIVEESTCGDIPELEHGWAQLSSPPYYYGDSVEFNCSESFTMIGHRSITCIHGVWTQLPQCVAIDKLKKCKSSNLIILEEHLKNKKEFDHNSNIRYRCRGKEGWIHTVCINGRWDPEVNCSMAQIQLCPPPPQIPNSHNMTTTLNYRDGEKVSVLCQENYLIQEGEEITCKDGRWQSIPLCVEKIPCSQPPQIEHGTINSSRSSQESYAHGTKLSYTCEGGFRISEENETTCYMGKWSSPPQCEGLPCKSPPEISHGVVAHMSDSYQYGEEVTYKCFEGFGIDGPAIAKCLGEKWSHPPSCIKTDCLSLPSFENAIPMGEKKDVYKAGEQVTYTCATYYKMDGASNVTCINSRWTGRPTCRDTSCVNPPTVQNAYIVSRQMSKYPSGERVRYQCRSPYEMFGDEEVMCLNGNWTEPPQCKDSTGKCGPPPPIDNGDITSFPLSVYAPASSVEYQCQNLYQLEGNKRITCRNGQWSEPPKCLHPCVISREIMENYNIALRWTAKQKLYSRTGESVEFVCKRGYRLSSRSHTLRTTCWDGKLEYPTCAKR
In short: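 Streptavidin (10 μg/ml in PBS) was coated overnight at 4°C and blocked with 2% BSA in PBS. Biotinylated test peptide or biotinylated linear compstatin control was added at 10 μg/ml for 30 min at RT. Purified human factor H was serially diluted in PBS from 2.5 μg/ml and bound for 1 h. Detection used goat anti-human factor H pAb, then HRP anti-goat IgG. Means ± SD, representative of three experiments.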

[2] = tested on: alternative pathway of complement; experiment: Inhibition of biomaterial-induced AP activation by immobilized peptide; assay type: biochemical, human
factor H [3] = target: T1, factor H; experiment: Factor H capture from lepirudin plasma by immobilized peptide; assay type: binding; conditions: no streptavidin-biotin conjugation
fH1–4 = fH1–4 (Homo sapiens, UniProt P08603); experiment: Monoclonal phage ELISA, N-terminal fragment; assay type: binding; conditions: phage clone; coated wells, 1 h room temperature, anti-M13 HRP/ABTS
Sequence of fH1–4 (P08603 19-264): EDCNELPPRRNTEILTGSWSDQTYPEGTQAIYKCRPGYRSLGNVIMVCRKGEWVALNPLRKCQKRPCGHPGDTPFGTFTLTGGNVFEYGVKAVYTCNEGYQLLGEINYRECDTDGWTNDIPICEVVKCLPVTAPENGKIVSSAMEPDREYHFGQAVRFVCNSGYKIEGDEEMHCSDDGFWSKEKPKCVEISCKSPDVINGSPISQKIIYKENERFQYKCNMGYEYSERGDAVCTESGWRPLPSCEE
In short: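 Wells were coated overnight at 4°C with recombinant factor H SCR1–4 (5 μg/ml in PBS), with BSA wells in parallel, then blocked with 5% milk in PBST for 1 h. Amplified single third-round plaques were bound for 1 h at RT and washed six times with PBST. Detection used HRP anti-M13 mAb with ABTS. An unrelated cyclic-peptide phage served as control, and C3b as negative control.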

[4] = tested on: factor H cofactor activity; experiment: Factor H cofactor activity assay; assay type: biochemical, human; conditions: peptide expressed as fusion protein with phage PIII domain (Supplemental Fig. 2)
complement activation = conditions: cited from earlier work
immune cells = conditions: addition to blood, hemodialysis; ref [15]; cited from earlier work
cells = conditions: soluble inhibitor or heparin-coated surface; ref [8]–[11]; cited from earlier work
plasma proteins = conditions: ref [56], [57]; cited from earlier work
various cells = conditions: ref [11], [58], [59]; cited from earlier work

## ASSGMCFTKKTVLC (disulfide 6-14 (inferred)) [4A1]
Sheep erythrocytes; peptide expressed as fusion protein with phage PIII domain (Supplemental Fig. 2)
  Effect on hemolytic assay as phage PIII fusion protein: affected

## ASSSRCTYDHWCSH (disulfide 6-12 (inferred)) [5C6]
Factor H [1]
  Factor H-capturing activity: high factor H-capturing activity while retaining its functional integrity; also recorded: able to capture factor H at high activity without interfering with its regulatory activity
Sheep erythrocytes; 5C6 up to 40 μM, lepirudin plasma 1:10 in VBS–Mg2+/EGTA, 37°C, 1 h, OD405
  Lysis of sheep erythrocytes: No lysis
Sheep erythrocytes; soluble 5C6 peptide, hemolytic assay (conclusion)
  Interference with factor H cell-surface binding / surface recognition: does not interfere with the cofactor activity or cell-surface binding properties of factor H; also recorded: did not interfere with the surface recognition properties of factor H
[2]; immobilized on model biomaterial surface, undiluted lepirudin plasma
  Inhibition of biomaterial-induced complement activation in undiluted plasma: substantial inhibition of biomaterial-induced complement activation
[2]; peptide coated directly, no streptavidin-biotin conjugation
  Inhibition of complement, peptide coated directly onto polystyrene: Neither factor H binding nor inhibition of complement was seen
Factor H [3]
  Factor H binding, peptide coated directly onto polystyrene: Neither factor H binding nor inhibition of complement was seen

## ASSYDVGYSHDCRF [5-2C6]
fH1–4
  Binding to fH1–4 (N-terminal regulatory region): bound to the N-terminal regulatory region of factor H
[4]
  Effect on cofactor assay as phage PIII fusion protein: affected

## compstatin
Complement activation; addition to blood, hemodialysis, ref [15]
  Filter-induced complement response: inhibited filter-induced complement response
Immune cells
  Activation of immune cells and expression of pro-coagulative factors: subsequent activation of immune cells and the expression of pro-coagulative factors
cells
  Biomaterial-induced activation and surface adhesion of cells: inhibition of complement activation largely attenuates biomaterial-induced activation and surface adhesion of cells

## heparin
Complement activation; heparin coating, ref [55]
  Dependence of inhibition on factor H capturing: independent of factor H capturing by heparin
Complement activation; highly concentrated heparin coating, ref [14], [53]–[55]
  Biomaterial-induced complement activation: inhibited biomaterial-induced complement activation
Complement activation; ref [14], [60]
  Complement activation at low concentrations in the fluid phase: may actually enhance complement activation at low concentrations in the fluid phase
Plasma proteins
  Plasma protein binding specificity: broad binding specificity for plasma proteins
Various cells
  Activation of cells: induces activation of various cells
cells
  Biomaterial-induced activation and surface adhesion of cells: inhibition of complement activation largely attenuates biomaterial-induced activation and surface adhesion of cells

B1: decay accelerating factor (CD55): AP regulator immobilized on surfaces (protein, UniProt P08174 35-353, looked up)
Complement decay-accelerating …: DCGLPPDVPNAQPALEGRTSFPEDTVITYKCEESFVKIPGEKDSVICLKGSQWSDIEEFCNRSCEVPTRLNSASLKQPYITQNYFPVGTVVEYECRPGYRREPSLSPKLTCLQNLKWSTAVEFCKKKSCPNPGEIRNGQIDVPGGILFGATISFSCNTGYKLFGSTSSFCLISGSSVQWSDPLPECREIYCPAPPQIDNGIIQGERDHYGYRQSVTYACNKGFTMIGEHSIYCTVNNDEGEWSGPPPECRGKSLTSKVPPTVQKPTTVNVPTTEVSPTSQKTTTKTTTPNAQATRSTPVSRTTKHFHETTPNKGSGTTS
modifications: immobilized on surfaces
Complement activation; immobilized regulator, ref [39]–[41]
  Biomaterial-induced complement after immobilization of AP regulators: attenuated biomaterial-induced complement
